An excerpt weighted towards active compounds, which were near 1.8% of everything screened.
CTSL1 counter: Fasciola hepatica cathepsin L1 inhibitors, primary screen, counter-screen for PFM18AAP inhibitor project, biochemical, QFRET, fluorogenic peptide substrate | recombinant F. hepatica cathepsin L1, Z-Leu-Arg-MCA fluorescence | inhibition, % at 5.96 µM | actives 0.49% (n = 300,000) | AID 1906, 2009;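 active = inhibition above the mean of all tested compounds plus 3 SD, set per screening campaign, cut at about 17% in these data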
TDP2 inh: human TDP2 enzyme inhibitors, primary screen, biochemical, epi absorbance, recombinant enzyme; inhibition, % at 12.8 µM; T5PNP hydrolysis, p-nitrophenol absorbance 415 nm; Tyrosyl-DNA phosphodiesterase 2 (Homo sapiens), O95551; actives 0.34% (n = 370,000);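 active = inhibition above the mean of all tested compounds plus 3 SD, set per campaign, cut at about 25% in these data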
Target sequence (O95551 whole entry, looked up): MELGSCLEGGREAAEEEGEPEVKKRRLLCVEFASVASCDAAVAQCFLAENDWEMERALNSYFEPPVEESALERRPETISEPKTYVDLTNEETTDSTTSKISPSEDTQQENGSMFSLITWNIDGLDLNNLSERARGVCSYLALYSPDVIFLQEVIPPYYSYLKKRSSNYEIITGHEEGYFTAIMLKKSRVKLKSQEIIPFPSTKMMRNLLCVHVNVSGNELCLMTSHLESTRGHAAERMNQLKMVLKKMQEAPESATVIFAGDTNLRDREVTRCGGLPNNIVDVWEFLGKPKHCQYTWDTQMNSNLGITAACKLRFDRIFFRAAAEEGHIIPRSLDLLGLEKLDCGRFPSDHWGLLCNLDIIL
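System – recombinant human TDP2 · Quantity – TDP2 enzyme at 120 nM final · Doses – single concentration, 12.8 µM nominal, with 1% DMSO · Incubation – 2 h at 37 °C · Measured by – epi absorbance of p-nitrophenol freed from T5PNP by hydrolysis · Read-out – % inhibition relative to enzyme-containing and enzyme-free wells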
GSTO1 inh: inhibitors of recombinant GSTO1, primary screen, counter-screen for RBBP9 inhibitor project, biochemical, fluorescence polarization; inhibition, % at 5.96 µM; activity-based probe fluorescence polarization; actives 1.1% (n = 300,000);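 active = inhibition above the campaign mean inhibition plus 3 SD, cut at about 35% in these data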
Target sequence (P78417 whole entry, looked up): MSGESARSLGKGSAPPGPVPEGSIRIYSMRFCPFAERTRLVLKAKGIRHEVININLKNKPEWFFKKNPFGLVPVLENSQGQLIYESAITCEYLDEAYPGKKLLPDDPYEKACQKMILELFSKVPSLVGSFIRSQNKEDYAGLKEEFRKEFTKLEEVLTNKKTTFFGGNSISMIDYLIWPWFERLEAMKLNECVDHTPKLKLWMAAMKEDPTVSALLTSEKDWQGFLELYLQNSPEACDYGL
Apaf-1 inh: inhibitors of human Apaf-1 apoptosome, primary screen, biochemical, DEVD-Rh110 fluorescence, uHTS. inhibition, % at 20 µM. actives 0.71% (n = 330,000). Apoptotic protease-activating factor 1 (Homo sapiens), O14727. reconstituted apoptosome caspase-3 activity; active = inhibition of at least 40% at 20 µM
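detection = Rh110 fluorescence intensity | test system = biochemical Apaf-1 apoptosome reconstitution | also added = cytochrome c and DEVD-Rh110 substrate | schedule = 30 min plus 50 min, RT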
PAD4 FP inh: human PAD4 inhibitors, primary screen, biochemical, fluorescence polarization, 1536-well format; Protein-arginine deiminase type-4 (Homo sapiens), Q9UM07; recombinant PAD4, RCA probe fluorescence polarization; inhibition, % at 6.36 µM; actives 0.41% (n = 330,000); AID 485272, 2010;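 active = percent inhibition above a cutoff equal to the mean of all tested compounds plus 3 SD, cut at about 15% in these data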
Apaf-1 inh conf2: Apaf-1 inhibitors, single-dose retest, confirmation, biochemical, fluorescence, DEVD-Rh110, 20 µM. shares compounds with Apaf-1 inh. reconstituted apoptosome, caspase-3 DEVD-Rh110 fluorescence. inhibition, % at 20 µM. actives 25% (n = 1,800). AID 504614, 2011;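 active = mean inhibition of at least 40% at 20 µM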
Rh110 interf inh: Rh110 fluorescence interference by putative Apaf-1 inhibitors, confirmation, artefact control for Apaf-1 inhibitor project, biochemical, 20 µM. activation (fluorescence interference), % at 20 µM. quenched caspase reaction. shares compounds with Apaf-1 inh. 1,800 tested, under 10 active;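 active = signal rise of 40% or more at 20 µM, treated as a fluorescence artifact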
Apaf1 inh interf: fluorescence interference of Apaf-1 inhibitor hits, dose response, artefact control for Apaf-1 inhibitor project. IC50, µM. shares compounds with Apaf-1 inh. 460 tested, under 10 active. fluorescence interference counterscreen, Apaf-1 assay format; call rule not given here
A number is an active result.

Screening O=C(C1CCCN1S(=O)(=O)c1cccc2ccccc12)N1CCN(c2ccccc2)CC1 (stereo not given) returned TDP2 inh inactive.
For COC(=O)CCC(=O)OC1(C)C(=O)C=C2C=C(c3ccsc3)OC=C2C1=O (stereo not given) the results were CTSL1 counter inactive, GSTO1 inh inactive, Apaf-1 inh inactive and PAD4 FP inh inactive.
`CC(C)N(C(=O)[C@H]1C[C@H](CC(=O)NCCC2=CCCCC2)C(=O)N2CCc3c([nH]c4ccc(Cl)cc34)[C@]12C)C(C)C` gave TDP2 inh inactive, Apaf-1 inh 44, PAD4 FP inh inactive, Apaf-1 inh conf2 inactive and Rh110 interf inh inactive.
For CCOC(=O)N1CCc2c(sc3c2C(=O)NC(c2ccccc2)N3)C1 (stereo not given) the results were CTSL1 counter inactive, GSTO1 inh inactive, Apaf-1 inh 81, PAD4 FP inh inactive, Apaf-1 inh conf2 inactive and Rh110 interf inh inactive.
For CC(C)C[C@H]1CN=C(Nc2ccccc2)N1CC1CCC(C(C)(C)C)CC1 (stereo not given in full) the results were CTSL1 counter inactive, GSTO1 inh inactive, Apaf-1 inh 56, PAD4 FP inh inactive, Apaf-1 inh conf2 inactive and Rh110 interf inh inactive.
For Cc1ccc(-c2csc(/C=C3/SC(C)C(=O)N3CC(=O)Nc3ccccc3F)n2)cc1 (stereo not given) the results were TDP2 inh inactive.
For Cc1c(C(=O)N(CCc2ccccc2)Cc2ccccc2)cccc1[N+](=O)[O-] the results were CTSL1 counter inactive, TDP2 inh inactive, GSTO1 inh inactive, Apaf-1 inh 41, PAD4 FP inh inactive, Apaf-1 inh conf2 inactive and Rh110 interf inh inactive.
COc1ccc(CC(=O)Nc2ccc(-c3nc4cc(C)ccc4o3)c(O)c2)cc1OC was read as CTSL1 counter inactive, TDP2 inh inactive, GSTO1 inh inactive, Apaf-1 inh 42, PAD4 FP inh inactive, Apaf-1 inh conf2 inactive and Rh110 interf inh inactive.
For O=[N+]([O-])c1ccccc1-c1ccc(C(=S)N2CCCC2)o1 the results were CTSL1 counter inactive, TDP2 inh inactive, GSTO1 inh inactive, Apaf-1 inh 47, PAD4 FP inh inactive, Apaf-1 inh conf2 inactive, Rh110 interf inh inactive and Apaf1 inh interf inactive.
`CN(C)CCCN(C(=O)c1ccc(S(=O)(=O)N2CCc3ccccc3C2)cc1)c1nc2ccc(F)cc2s1` gave CTSL1 counter inactive, TDP2 inh inactive, GSTO1 inh inactive, Apaf-1 inh 70, PAD4 FP inh inactive, Apaf-1 inh conf2 46, Rh110 interf inh inactive and Apaf1 inh interf inactive.
COc1cccc(C2c3c(ncn(-c4ccccc4)c3=N)Oc3ccc4ccccc4c32)c1OC (stereo not given) was read as TDP2 inh inactive.
`Oc1ccc(-c2ccccc2F)c2cccnc12` gave TDP2 inh inactive.
COc1ccc(C2/C(=C(\O)c3ccc4c(c3)OCCO4)C(=O)C(=O)N2CCCn2ccnc2)cc1 (stereo not given) was read as CTSL1 counter inactive, TDP2 inh inactive, GSTO1 inh inactive, Apaf-1 inh inactive and PAD4 FP inh inactive.
O=C(CN1CCc2cc3c(cc2C1)OCCCO3)Nc1cccc([N+](=O)[O-])c1 was read as CTSL1 counter inactive, TDP2 inh inactive, GSTO1 inh inactive, Apaf-1 inh 43, PAD4 FP inh inactive, Apaf-1 inh conf2 inactive and Rh110 interf inh inactive.
N#Cc1ccc(NC(=O)OC2CC3CC2[C@H]2CCCCN2C3)cc1 (stereo not given in full) was read as TDP2 inh inactive.
C[C@H]1O[C@@H](n2c3ccc(Cl)cc3c3ccc4c5cc(Cl)ccc5[nH]c4c32)[C@H](O)[C@H](O)[C@H]1O was read as TDP2 inh inactive.
`O=C(NCC(=O)N(c1ccc(F)cc1)C(C(=O)NC1CCCCC1)c1cccnc1)c1ccco1` (stereo not given) gave CTSL1 counter inactive, TDP2 inh inactive, GSTO1 inh inactive, Apaf-1 inh inactive and PAD4 FP inh inactive.
For c1ccc(Cn2ccc3ccc(-c4ccc5ccn(Cc6cccc(-c7ccsc7)c6)c5c4)cc32)cc1 the results were TDP2 inh inactive.
Screening Cc1ccc2nc(N(CCCN(C)C)C(=O)c3ccc(S(=O)(=O)N4CCc5ccccc5C4)cc3)sc2c1 returned CTSL1 counter inactive, TDP2 inh inactive, GSTO1 inh inactive, Apaf-1 inh 53, PAD4 FP inh inactive, Apaf-1 inh conf2 inactive and Rh110 interf inh inactive.
Screening Clc1ccc(OCCSc2nnnn2C2CCCCC2)cc1 returned CTSL1 counter inactive, TDP2 inh inactive, GSTO1 inh inactive, Apaf-1 inh 65, PAD4 FP inh inactive, Apaf-1 inh conf2 inactive and Rh110 interf inh inactive.
For CN(CCO)c1nc(N)c2c(N)nc3c(c2c1C#N)CC(=O)N3Cc1cccs1 the results were CTSL1 counter inactive, TDP2 inh inactive, GSTO1 inh inactive, Apaf-1 inh 77, PAD4 FP inh inactive, Apaf-1 inh conf2 inactive and Rh110 interf inh inactive.
`NC(=O)[C@H](Cc1cc2ccccc2s1)NC(=O)[C@@H]1CC2(CC(c3cccc(NC(=O)[C@@H]4CCC(=O)N4)c3)=NO2)CN1C(=O)/C=C/c1c(F)cccc1Cl` (stereo not given in full) gave CTSL1 counter inactive, GSTO1 inh inactive, Apaf-1 inh 47, PAD4 FP inh inactive, Apaf-1 inh conf2 inactive and Rh110 interf inh inactive.
For C=CCN(C#N)c1nc(OC)nc(N2CCCC2)n1 the results were CTSL1 counter inactive, TDP2 inh inactive, GSTO1 inh inactive, Apaf-1 inh inactive and PAD4 FP inh inactive.
For CCC(CO)Oc1cc(NCc2cccc(C)c2)c2ncn(C(C)C)c2c1 (stereo not given) the results were TDP2 inh inactive, Apaf-1 inh 54, PAD4 FP inh inactive, Apaf-1 inh conf2 inactive and Rh110 interf inh inactive.
For C[C@H](CO)N1C[C@H](C)[C@@H](CN(C)S(=O)(=O)c2cn(C)cn2)Oc2c(NS(=O)(=O)c3cn(C)cn3)cccc2C1=O the results were TDP2 inh inactive, Apaf-1 inh inactive and PAD4 FP inh inactive.
